# Assay results: ChEMBL document CHEMBL1649119, “Daptomycin pharmacokinetics in adult oncology patients with neutropenic fever” (Antimicrob Agents Chemother, 2009)
# Assays:
# [1] = Clearance in old healthy human at 4 mg/kg, iv administered as single dose 30 mins infusion; type: ADME, organism-based; set-up: dose 4 mg/kg, route intravenous; conditions: in vivo
# [2] = Clearance in healthy human subjects at 12 mg/kg, iv administered as 30 mins infusion every 24 hrs measured on day 4; type: ADME, organism-based; set-up: dose 12 mg/kg, route intravenous; conditions: in vivo
# [3] = Apparent volume of distribution during terminal phase in healthy human subjects at 10 mg/kg, iv administered as 30 mins infusion every 24 hrs measured on day 4; type: ADME, organism-based; set-up: dose 10 mg/kg, route intravenous; conditions: in vivo
# [4] = Drug excretion in adult human with hepatic impairment urine assessed as unchanged drug at 6 mg/kg, iv administered as single dose 30 mins infusion; type: ADME, organism-based; set-up: dose 6 mg/kg, route intravenous; conditions: read-out: Drug uptake
# [5] = Clearance in healthy human at 8 mg/kg, iv administered as 30 mins infusion every 24 hrs measured on day 14; type: ADME, organism-based; set-up: dose 8 mg/kg, route intravenous; conditions: in vivo
# [6] = Half life in healthy human subjects at 10 mg/kg, iv administered as 30 mins infusion every 24 hrs measured on day 1; type: ADME, organism-based; set-up: dose 10 mg/kg, route intravenous; conditions: in vivo
# [7] = Renal clearance in morbidly obese adult human at 4 mg/kg, iv administered as single dose 30 mins infusion; type: ADME, organism-based, Kidney; set-up: dose 4 mg/kg, route intravenous; conditions: in vivo, read-out: CL_renal (converted)
# [8] = Volume of distribution at steady state in moderately obese adult human at 4 mg/kg, iv administered as single dose 30 mins infusion; type: ADME, organism-based; set-up: dose 4 mg/kg, route intravenous; conditions: in vivo, read-out: Vdss
# [9] = Clearance in healthy human subjects at 6 mg/kg, iv administered as 30 mins infusion every 24 hrs measured on days 1-3; type: ADME, organism-based; set-up: dose 6 mg/kg, route intravenous; conditions: in vivo
# [10] = Cmax in old healthy human at 4 mg/kg, iv administered as single dose 30 mins infusion; type: ADME, organism-based; set-up: dose 4 mg/kg, route intravenous; conditions: in vivo
# [11] = Apparent volume of distribution during terminal phase in healthy human subjects at 12 mg/kg, iv administered as 30 mins infusion every 24 hrs measured on day 14; type: ADME, organism-based; set-up: dose 12 mg/kg, route intravenous; conditions: in vivo
# [12] = Cmax in healthy human subjects at 12 mg/kg, iv administered as 30 mins infusion every 24 hrs measured on day 14; type: ADME, organism-based; set-up: dose 12 mg/kg, route intravenous; conditions: in vivo
# [13] = Half life in healthy human at 4 mg/kg, iv administered as single dose 30 mins infusion; type: ADME, organism-based; set-up: dose 4 mg/kg, route intravenous; conditions: in vivo
# [14] = Apparent volume of distribution during terminal phase in healthy human subjects at 10 mg/kg, iv administered as 30 mins infusion every 24 hrs measured on day 1; type: ADME, organism-based; set-up: dose 10 mg/kg, route intravenous; conditions: in vivo
# [15] = Mean residence time in cancer patient with neutropenic fever at 6 mg/kg, iv administered as 30 mins infusion every 24 hrs; type: ADME, organism-based; set-up: dose 6 mg/kg, route intravenous; conditions: human, in vivo
# In short: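 Patients with neutropenic fever; 6 mg/kg by total body weight, 30-min IV infusion every 24 h; serial plasma sampling predose to 24 h after infusion start. Total plasma drug by validated HPLC; mean residence time from noncompartmental analysis of concentration-time data.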
# [16] = Half life in healthy human subjects at 10 mg/kg, iv administered as 30 mins infusion every 24 hrs measured on day 14; type: ADME, organism-based; set-up: dose 10 mg/kg, route intravenous; conditions: in vivo
# [17] = Cmax in healthy human subjects at 8 mg/kg, iv administered as 30 mins infusion every 24 hrs measured on day 4; type: ADME, organism-based; set-up: dose 8 mg/kg, route intravenous; conditions: in vivo
# [18] = Drug excretion in nonobese human at 4 mg/kg, iv administered as single dose 30 mins infusion; type: ADME, organism-based; set-up: dose 4 mg/kg, route intravenous; conditions: in vivo, read-out: Drug uptake
# [19] = Half life in healthy human subjects at 6 mg/kg, iv administered as 30 mins infusion every 24 hrs measured on days 1-3; type: ADME, organism-based; set-up: dose 6 mg/kg, route intravenous; conditions: in vivo
# [20] = Clearance in nonobese human at 4 mg/kg, iv administered as single dose 30 mins infusion; type: ADME, organism-based; set-up: dose 4 mg/kg, route intravenous; conditions: in vivo
# [21] = Apparent volume of distribution during terminal phase in healthy human at 6 mg/kg, iv administered as 30 mins infusion every 24 hrs measured on day 1; type: ADME, organism-based; set-up: dose 6 mg/kg, route intravenous; conditions: in vivo
# [22] = Cmax in adult human with hepatic impairment at 6 mg/kg, iv administered as single dose 30 mins infusion; type: ADME, organism-based; set-up: dose 6 mg/kg, route intravenous; conditions: in vivo
# Homo sapiens [23] = experiment: Half life in cancer patient with neutropenic fever at 6 mg/kg, iv administered as 30 mins infusion every 24 hrs; type: ADME, organism-based; set-up: dose 6 mg/kg, route intravenous; conditions: in vivo
# In short: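 Patients with neutropenic fever; 6 mg/kg by total body weight, 30-min IV infusion q24h. Plasma drawn predose, end of infusion, and 0.5, 1, 2, 4, 8, 12, 24 h after infusion start; total drug by validated HPLC (linear 1–100 μg/ml). Noncompartmental analysis; λz from terminal-phase regression, t1/2 = 0.693/λz.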
# [24] = Clearance in healthy human at 4 mg/kg, iv administered as 30 mins infusion every 24 hrs measured on day 1; type: ADME, organism-based; set-up: dose 4 mg/kg, route intravenous; conditions: in vivo
# [25] = Drug excretion in moderately obese adult human urine assessed as unchanged drug at 4 mg/kg, iv administered as single dose 30 mins infusion; type: ADME, organism-based; set-up: dose 4 mg/kg, route intravenous; conditions: read-out: Drug uptake
# [26] = Half life in healthy human at 8 mg/kg, iv administered as 30 mins infusion every 24 hrs measured on day 1; type: ADME, organism-based; set-up: dose 8 mg/kg, route intravenous; conditions: in vivo
# [27] = Cmax in healthy human at 6 mg/kg, iv administered as 30 mins infusion every 24 hrs measured on day 1; type: ADME, organism-based; set-up: dose 6 mg/kg, route intravenous; conditions: in vivo
# [28] = Apparent volume of distribution during terminal phase in healthy human at 4 mg/kg, iv administered as 30 mins infusion every 24 hrs measured on day 1; type: ADME, organism-based; set-up: dose 4 mg/kg, route intravenous; conditions: in vivo
# [29] = Plasma concentration in nonobese human subjects at 4 mg/kg, iv administered as single dose 30 mins infusion measured after 24 hrs; type: ADME, organism-based; set-up: dose 4 mg/kg, route intravenous
# [30] = AUC (0 to infinity) in adult human with hepatic impairment at 6 mg/kg, iv administered as single dose 30 mins infusion; type: ADME, organism-based; set-up: time infinity, dose 6 mg/kg, route intravenous; conditions: plasma
# [31] = AUC (0 to infinity) in nonobese human at 4 mg/kg, iv administered as single dose 30 mins infusion; type: ADME, organism-based; set-up: time infinity, dose 4 mg/kg, route intravenous; conditions: plasma
# [32] = Half life in healthy human subjects at 10 mg/kg, iv administered as 30 mins infusion every 24 hrs measured on day 4; type: ADME, organism-based; set-up: dose 10 mg/kg, route intravenous; conditions: in vivo
# [33] = Volume of distribution at steady state in nonobese adult human at 4 mg/kg, iv administered as single dose 30 mins infusion; type: ADME, organism-based; set-up: dose 4 mg/kg, route intravenous; conditions: in vivo, read-out: Vdss
# [34] = Cmax in morbidly obese adult human at 4 mg/kg, iv administered as single dose 30 mins infusion; type: ADME, organism-based; set-up: dose 4 mg/kg, route intravenous; conditions: in vivo
# [35] = Clearance in adult human with hepatic impairment at 6 mg/kg, iv administered as single dose 30 mins infusion; type: ADME, organism-based, Liver; set-up: dose 6 mg/kg, route intravenous; conditions: in vivo
# [36] = Unbound fraction in healthy human plasma at 6 mg/kg, iv administered as 30 mins infusion every 24 hrs measured on day 7; type: ADME, organism-based; set-up: dose 6 mg/kg, route intravenous
# Homo sapiens [37] = experiment: Apparent volume of distribution in healthy human at 4 mg/kg, iv administered as single dose 30 mins infusion; type: ADME, organism-based; set-up: dose 4 mg/kg, route intravenous; conditions: in vivo, 0.5 h
# [38] = Cmax in healthy human subjects at 8 mg/kg, iv administered as 30 mins infusion every 24 hrs measured on day 1; type: ADME, organism-based; set-up: dose 8 mg/kg, route intravenous; conditions: in vivo
# [39] = Apparent volume of distribution in old healthy human at 4 mg/kg, iv administered as single dose 30 mins infusion; type: ADME, organism-based; set-up: dose 4 mg/kg, route intravenous; conditions: in vivo
# [40] = AUC (0 to infinity) in healthy human subjects at 12 mg/kg, iv administered as 30 mins infusion every 24 hrs measured on day 1; type: ADME, organism-based; set-up: time infinity, dose 12 mg/kg, route intravenous; conditions: plasma
# [41] = Renal clearance in adult human subjects at 6 mg/kg, iv administered as single dose 30 mins infusion; type: ADME, organism-based, Kidney; set-up: dose 6 mg/kg, route intravenous; conditions: in vivo, read-out: CL_renal (converted)
# [42] = Renal clearance in nonobese adult human at 4 mg/kg, iv administered as single dose 30 mins infusion; type: ADME, organism-based, Kidney; set-up: dose 4 mg/kg, route intravenous; conditions: in vivo, read-out: CL_renal (converted)
# [43] = Half life in nonobese adult human at 4 mg/kg, iv administered as single dose 30 mins infusion; type: ADME, organism-based; set-up: dose 4 mg/kg, route intravenous; conditions: in vivo
# [44] = AUC (0 to infinity) in healthy human subjects at 12 mg/kg, iv administered as 30 mins infusion every 24 hrs measured on day 14; type: ADME, organism-based; set-up: time infinity, dose 12 mg/kg, route intravenous; conditions: plasma
smiles,measurement,setting,value
CCCCCCCCCC(=O)N[C@@H](Cc1c[nH]c2ccccc12)C(=O)N[C@H](CC(N)=O)C(=O)N[C@@H](CC(=O)O)C(=O)N[C@@H]1C(=O)NCC(=O)N[C@@H](CCCN)C(=O)N[C@@H](CC(=O)O)C(=O)N[C@H](C)C(=O)N[C@@H](CC(=O)O)C(=O)NCC(=O)N[C@H](CO)C(=O)N[C@@H]([C@H](C)CC(=O)O)C(=O)N[C@@H](CC(=O)c2ccccc2N)C(=O)O[C@@H]1C,clearance,[1],0.164 mL/min/kg
same,clearance,[2],0.15 mL/min/kg
same,Vd,[3],0.0983 L/kg
same,dose excreted at 0.5 h,[4],49.3%
same,clearance,[5],0.123 mL/min/kg
same,half-life,[6],8.4 h
same,CL renal at 0.5 h,[7],0.134 mL/min/kg
same,Vd,[8],0.15 L/kg
same,clearance,[9],0.158 mL/min/kg
same,Cmax,[10],44 µg/mL
same,Vd,[11],0.0992 L/kg
same,Cmax,[12],182 µg/mL
same,half-life,[13],7.74 h
same,Vd,[14],0.117 L/kg
same,MRT,[15],11.9 h
same,half-life,[16],7.9 h
same,Cmax,[17],123 µg/mL
same,dose excreted at 0.5 h,[18],48.6%
same,half-life,[19],7.6 h
same,clearance,[20],0.17 mL/min/kg
same,Vd,[21],0.096 L/kg
same,Cmax,[22],114 µg/mL
same,t1/2,Homo sapiens [23],8.75 h
same,clearance,[24],0.16 mL/min/kg
same,dose excreted at 0.5 h,[25],51.8%
same,half-life,[26],9.6 h
same,Cmax,[27],86.4 µg/mL
same,Vd,[28],0.101 L/kg
same,concentration at 24 h,[29],3.39 µg/mL
same,AUC(0-inf),[30],867 µg·h/mL
same,AUC(0-inf),[31],419 µg·h/mL
same,half-life,[32],7.9 h
same,Vd,[33],0.13 L/kg
same,Cmax,[34],67 µg/mL
same,clearance,[35],0.118 mL/min/kg
same,fraction unbound at 7 day,[36],0.08
same,Vd,Homo sapiens [37],6350 mL
same,Cmax,[38],106 µg/mL
same,Vd,[39],0.17 L/kg
same,AUC(0-inf),[40],1270 µg·h/mL
same,CL renal at 0.5 h,[41],0.0453 mL/min/kg
same,CL renal at 0.5 h,[42],0.139 mL/min/kg
same,half-life,[43],6.83 h
same,AUC(0-inf),[44],1290 µg·h/mL
